# Laboratory results from ChEMBL document CHEMBL3576866, “Discovery of a Cyclic Boronic Acid β-Lactamase Inhibitor (RPX7009) with Utility vs Class A Serine Carbapenemases” (J Med Chem, 2015).
# How the values were obtained:
# [1] = target: T1, Class A carbapenemase (Enterobacter cloacae) (UniProt A7WP95); experiment: Inhibition of Enterobacter cloacae ECL1058 KPC-3 assessed as meropenem MIC at 4 ug/ml by broth microdilution method
# T1 sequence (whole entry): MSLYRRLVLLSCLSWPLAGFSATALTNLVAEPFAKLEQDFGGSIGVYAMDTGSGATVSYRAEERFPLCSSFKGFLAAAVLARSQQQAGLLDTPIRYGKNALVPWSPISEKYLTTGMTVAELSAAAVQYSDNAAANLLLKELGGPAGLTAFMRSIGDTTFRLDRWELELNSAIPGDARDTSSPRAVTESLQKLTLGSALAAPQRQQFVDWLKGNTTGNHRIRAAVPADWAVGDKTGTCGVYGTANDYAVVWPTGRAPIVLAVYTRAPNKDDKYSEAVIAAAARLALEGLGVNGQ
# [2] = target: Beta lactamase TEM-1 (Klebsiella pneumoniae) (UniProt Q7B899); experiment: Inhibition of Klebsiella pneumoniae KP1087 TEM-1 assessed as meropenem MIC at 4 ug/ml by broth microdilution method
# How it was run: (§1)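 CLSI broth microdilution (M07-A9, 2012) MIC of the carbapenem against clinical serine carbapenemase-producing strain, tested alone and with the inhibitor held at a fixed 4 μg/mL.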
# [3] = target: Tissue-type plasminogen activator (Homo sapiens, UniProt P00750); experiment: Inhibition of tissue plasminogen activator (unknown origin) using GK-pNA as substrate preincubated for 10 mins followed by substrate addition measured for 30 mins by spectrophotometric analysis
# How it was run: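 Tissue plasminogen activator (commercial) in 30 mM Tris-HCl, pH 8.5, 30 mM imidazole, 130 mM NaCl. Incubated with inhibitor at several concentrations for 10 min at 37 °C. GK-pNA (listed at 100 μM) was added and absorbance followed for 30 min. Rates were relative to a no-treatment control; IC50 is the concentration giving 50% inhibition.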
# Neutrophil elastase = Neutrophil elastase (Homo sapiens, UniProt P08246); experiment: Inhibition of neutrophil elastase (unknown origin) using MeOSuc-AAVP-AMC as substrate preincubated for 10 mins followed by substrate addition measured for 30 mins by spectrophotometric analysis
# How it was run: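 Purified commercial enzyme, mixed with inhibitor across a concentration range in 50 mM Tris-HCl pH 7.5, 1 M NaCl and held 10 min at 37 °C. MeOSuc-AAVP-AMC (30 μM) then added and fluorescence followed for 30 min. Rates expressed relative to untreated control. IC50 taken as the concentration giving 50% inhibition. AEBSF and leupeptin served as positive controls.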
# [4] = Volume of distribution in rat at 300 mg/kg, iv administered as 0.5 hrs infusion by HPLC-MS method; assay type: ADME, organism-based; settings: in vivo
# [5] = Half life in rat at 1000 mg/kg, iv administered as 0.5 hrs infusion by HPLC-MS method; assay type: ADME, organism-based; settings: in vivo
# [6] = Half life in human at 1 g administered as 3 hrs of infusion; assay type: ADME, organism-based; settings: in vivo, iv
# Escherichia coli [7] = experiment: Inhibition of Escherichia coli EC1008 CTX-M-3 assessed as cefepime MIC at 4 ug/ml by broth microdilution method
# How it was run: (§2)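 CLSI broth microdilution (M07-A9) against clinical strains expressing serine β-lactamases.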
# Klebsiella aerogenes = experiment: Inhibition of Enterobacter aerogenes EA1028 OXA-30 assessed as cefepime MIC at 4 ug/ml by broth microdilution method; how it was run: as §2
# Klebsiella oxytoca [8] = experiment: Inhibition of Klebsiella oxytoca KX1017 OXA-2 assessed as biapenem MIC at 4 ug/ml by broth microdilution method
# [9] = target: Beta lactamase TEM-1 (Klebsiella pneumoniae) (UniProt Q7B899); experiment: Inhibition of Klebsiella pneumoniae KP1084 TEM-1 assessed as ertapenem MIC at 4 ug/ml by broth microdilution method; how it was run: as §1
# [10] = target: Beta-lactamase TEM (Enterobacter cloacae) (UniProt Q6W9J1); experiment: Inhibition of Enterobacter cloacae ECL1058 TEM-1 assessed as ertapenem MIC at 4 ug/ml by broth microdilution method
# Klebsiella oxytoca [11] = experiment: Inhibition of Klebsiella oxytoca KX1017 OXA-2 assessed as ertapenem MIC at 4 ug/ml by broth microdilution method
# Klebsiella pneumoniae [12] = experiment: Inhibition of Klebsiella pneumoniae KP1004 KPC-2 assessed as ertapenem MIC at 4 ug/ml by broth microdilution method; how it was run: as §1
# [13] = target: Class A carbapenemase KPC-2 (Escherichia coli) (UniProt A8DS27); experiment: Inhibition of Escherichia coli EC1007 KPC-3 assessed as imipenem MIC at 4 ug/ml by broth microdilution method
# Enterobacter cloacae = experiment: Inhibition of Enterobacter cloacae ECL1058 SHV-11 assessed as imipenem MIC at 4 ug/ml by broth microdilution method
# Klebsiella pneumoniae [14] = experiment: Inhibition of Klebsiella pneumoniae KP1004 KPC-2 assessed as imipenem MIC at 4 ug/ml by broth microdilution method; how it was run: as §1
# [15] = Inhibition of Escherichia coli recombinant KPC-2 assessed as substrate nitrocefin degradation preincubated for 10 mins followed by substrate addition measured every 10 secs for 10 mins by spectrophotometric analysis
# How it was run: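 β-Lactamases purified from overexpressing recombinant E. coli. Enzyme preincubated with inhibitor at varying concentrations for 10 min at room temperature in 50 mM Na phosphate pH 7.0, 0.1 mg/mL BSA. Then 50 μM nitrocefin (final) added and cleavage read at 490 nm every 10 s for 10 min. Ki derived by the Waley method.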
# Escherichia coli [16] = experiment: Inhibition of Escherichia coli EC1009 TEM-10 assessed as cefepime MIC at 4 ug/ml by broth microdilution method; how it was run: as §2
# [17] = target: Beta-lactamase (Enterobacter cloacae) (UniProt G8A3U3); experiment: Inhibition of Enterobacter cloacae ECL1003 TEM assessed as cefepime MIC at 4 ug/ml by broth microdilution method
# Tissue-type plasminogen activator, sequence (P00750 whole entry): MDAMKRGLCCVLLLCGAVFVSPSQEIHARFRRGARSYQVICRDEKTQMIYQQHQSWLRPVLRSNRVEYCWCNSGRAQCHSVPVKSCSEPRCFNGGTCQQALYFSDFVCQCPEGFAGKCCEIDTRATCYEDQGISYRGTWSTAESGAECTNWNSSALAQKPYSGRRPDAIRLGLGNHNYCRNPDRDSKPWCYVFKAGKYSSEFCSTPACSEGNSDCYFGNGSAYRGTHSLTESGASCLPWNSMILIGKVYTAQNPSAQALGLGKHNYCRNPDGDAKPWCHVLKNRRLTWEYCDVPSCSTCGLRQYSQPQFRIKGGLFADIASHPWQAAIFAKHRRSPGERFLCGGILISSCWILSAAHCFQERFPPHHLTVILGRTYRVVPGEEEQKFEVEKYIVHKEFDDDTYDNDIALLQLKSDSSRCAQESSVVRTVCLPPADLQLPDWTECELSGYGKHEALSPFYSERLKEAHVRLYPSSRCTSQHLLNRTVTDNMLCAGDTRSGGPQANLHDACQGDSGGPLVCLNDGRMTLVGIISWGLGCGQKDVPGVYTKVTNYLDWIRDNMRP
# Neutrophil elastase, sequence (P08246 whole entry): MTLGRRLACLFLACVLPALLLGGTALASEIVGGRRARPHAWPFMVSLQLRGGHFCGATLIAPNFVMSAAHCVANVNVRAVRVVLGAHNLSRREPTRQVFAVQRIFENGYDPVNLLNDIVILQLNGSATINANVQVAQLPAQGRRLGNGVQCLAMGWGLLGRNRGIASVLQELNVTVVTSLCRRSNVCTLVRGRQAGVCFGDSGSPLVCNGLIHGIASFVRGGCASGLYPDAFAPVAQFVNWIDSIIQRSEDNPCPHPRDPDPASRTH
compound,measurement,setting,value
O=C(O)C[C@@H]1CC[C@H](NC(=O)Cc2cccs2)B(O)O1 [VABORBACTAM],MIC,[1],< 0.06 µg/mL
same,MIC,[2],1 µg/mL
same,IC50,[3],> 1000 µM
same,IC50,Neutrophil elastase,> 1000 µM
same,Vd,[4],0.48 L/kg
same,half-life,[5],24 min
same,half-life,[6],73.8 min
same,MIC,Escherichia coli [7],4 µg/mL
same,MIC,Klebsiella aerogenes,0.5 µg/mL
same,MIC,Klebsiella oxytoca [8],< 0.06 µg/mL
same,MIC,[9],4 µg/mL
same,MIC,[10],0.25 µg/mL
same,MIC,Klebsiella oxytoca [11],0.25 µg/mL
same,MIC,Klebsiella pneumoniae [12],≤ 0.06 µg/mL
same,MIC,[13],0.13 µg/mL
same,MIC,Enterobacter cloacae,0.25 µg/mL
same,MIC,Klebsiella pneumoniae [14],≤ 0.06 µg/mL
same,Ki,[15],0.069 µM
same,MIC,Escherichia coli [16],4 µg/mL
same,MIC,[17],8 µg/mL
